# PKD1 inh – inhibitors of human PKD1 kinase, biochemical, fluorescence polarization; Serine/threonine-protein kinase D1 (Homo sapiens), Q15139; inhibition, % (no concentration beside the values); PKD1 kinase fluorescence polarization assay; AID 797, 2007; 0.056% of 200,000 active; in the data active = inhibition above about 50%
# KCC2 mod – KCC2 cotransporter modulators, thallium flux, primary screen, cell-based, HEK293 KCC2, FluoZin-2 fluorescence, MLSMR; AID 1456, 2008; KCC2 cells, thallium flux FluoZin-2 fluorescence; B-score of Tl+ flux slope (higher = more flux/activation; lower = inhibition) at 10 µM; 2.2% of 190,000 active; Solute carrier family 12 member 5 (Homo sapiens), Q9H2X9;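 active = thallium flux slope and its plate-corrected score both differing from the plate sample mean at a set confidence after two filtering rounds, in either direction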;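 note: slope of fluorescence scaled to starting intensity during 10 to 20 s after thallium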
# p97 inhibitor – inhibitors of human p97 ATPase, primary screen, biochemical; AID 1481, 2009; recombinant p97 ATPase, Kinase-Glo ATP luminescence, 3 h; inhibition, % at 8 µM; 0.42% of 220,000 active; in the data active = inhibition above about 15%;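 note: 0% = DMSO vehicle and 100% = wells lacking enzyme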
# Redox H2O2 prof – compounds producing H2O2 with reducing agent – biochemical, NIH compound library profiling, artefact control for MLSCN library redox annotation, primary screen. activation, % at 10 µM. 0.03% of 200,000 active. DTT-dependent redox cycling H2O2, phenol red/HRP absorbance; 100% = 100 µM peroxide control, 0% = buffer. AID 878, 2007;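 active = activation of at least 50% relative to the plate's high and low controls in the primary single-dose screen; inactive = activation below 50%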;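 note: compound incubated with DTT at 0.8 mM final as the reducing agent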
# MDM2 E3 inh – MDM2-luciferase reporter signal enhancers, primary screen, MDM2 E3 ligase inhibitor project, cell-based, luminescence, 1536-well; E3 ubiquitin-protein ligase Mdm2 (Homo sapiens), Q00987; 0.11% of 210,000 active; signal enhancement, % at 5 µM; AID 1230, 2008; cell-based MDM2 ubiquitination luciferase reporter, 2 h; 0 = plate control, 100 = twice control, blank-subtracted;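 active = signal enhancement of 30% or more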;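 note: luminescence tracks abundance of the self-degrading MDM2-luciferase fusion protein; higher signal means inhibition of MDM2 E3 ligase activity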
# Target sequence (Q00987 whole entry, looked up, the tested form may be a part): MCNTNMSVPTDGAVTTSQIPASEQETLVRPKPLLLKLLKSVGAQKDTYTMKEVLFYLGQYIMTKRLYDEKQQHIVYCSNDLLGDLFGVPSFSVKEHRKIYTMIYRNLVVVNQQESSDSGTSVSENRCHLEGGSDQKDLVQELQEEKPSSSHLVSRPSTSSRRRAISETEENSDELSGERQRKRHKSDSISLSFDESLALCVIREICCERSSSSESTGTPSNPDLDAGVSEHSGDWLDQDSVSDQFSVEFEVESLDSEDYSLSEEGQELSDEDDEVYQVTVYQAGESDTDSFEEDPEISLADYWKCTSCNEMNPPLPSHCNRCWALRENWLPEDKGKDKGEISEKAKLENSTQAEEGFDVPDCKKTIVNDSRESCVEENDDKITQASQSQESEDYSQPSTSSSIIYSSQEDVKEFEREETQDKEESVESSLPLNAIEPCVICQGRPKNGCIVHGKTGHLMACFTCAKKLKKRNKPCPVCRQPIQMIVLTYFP
#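 Material: Stable MDM2–luciferase fusion reporter cells | Amount: 2000 cells seeded into each well | Dosing: One concentration, 5 µM, with 0.2% DMSO | Incubation: 4 h cell settling then 2 h compound exposure, 37 °C | Measured by: Luciferase luminescence | Read-out basis: % enhancement relative to plate controls after blank subtraction | Benchmarks: Control and blank well means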
# ROMK primary – ROMK potassium channel modulators, primary screen, cell-based, thallium flux, MLSMR library; ATP-sensitive inward rectifier potassium channel 1 (Homo sapiens), P48048; Tet-inducible ROMK, thallium flux fluorescence; actives lie on both sides; B-score at 10 µM; 2% of 130,000 active;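 active = signal ratio slope over the read window, or its plate-corrected B-score, at least 3 SD from the plate mean, either direction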;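 note: B-score of the F/F0 ratio slope over 7 to 12 s after thallium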
# KCC2 sec1 – KCC2 modulators in sodium-free buffer, confirmation, cell-based, HEK293 KCC2, thallium flux, secondary assay; shares compounds with KCC2 mod; FluoZin2 fluorescence; stronger effect = higher value; normalised thallium flux (F/F0 slope) at 10 µM; 15% of 3,700 active; AID 1713, 2009;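 active = thallium flux slope above the same plate's solvent-only control mean plus 3 SD; inconclusive = the two replicate wells disagree; inactive = no significant difference from solvent-only control wells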
# KCC2 bumet counter – thallium flux persisting under bumetanide in KCC2 cells, confirmation, counter-screen for KCC2 modulator project, cell-based, HEK293 KCC2, FluoZin2, secondary assay 3. shares compounds with KCC2 mod. HEK293-KCC2 + bumetanide/ouabain; stronger effect = higher value. normalized thallium flux at 10 µM. 49% of 3,700 active. AID 1714, 2009;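 active = thallium entry rate above the same plate's blocked-transporter control wells by more than 3 SD; inconclusive = the two repeat wells disagree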;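 note: raw slope of fluorescence over initial fluorescence between 10 and 20 s after thallium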
# KCC2 sec2 – KCC2 modulators without ouabain present, confirmation, cell-based, HEK293 KCC2, thallium flux, FluoZin2, secondary assay 2; shares compounds with KCC2 mod; thallium flux FluoZin2 fluorescence; actives lie on both sides; F/F0 rise rate, 10–20 s post-thallium; normalized thallium flux at 10 µM; 23% of 3,700 active; AID 1715, 2009;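 active = thallium flux slope more than 3 SD above or below the plate's solvent-only control mean, mostly below; inconclusive = the two repeat wells disagreed; inactive = no significant shift from solvent-only controls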;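 note: raw slope with 0.1% DMSO as baseline and bumetanide as block control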
# HEK293 Tl flux – thallium flux modulation in parental HEK cells, confirmation, counter-screen for KCC2 modulator project, cell-based, counterscreen 1 | shares compounds with KCC2 mod | HEK293 parental cells, thallium flux FluoZin2, ouabain; baseline-ratio fluorescence slope, 10–20 s after thallium | thallium flux rate (normalised fluorescence) at 10 µM | 46% of 3,700 active | AID 1716, 2009;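 active = thallium flux rate significantly above the same plate's solvent-only control wells, beyond their mean plus 3 SD; inconclusive = the two replicate wells gave conflicting results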
# KCC2 ouabain – KCC2 inhibitors and activators, ouabain retest, confirmation, HEK-KCC2 cells; shares compounds with KCC2 mod; HEK293-KCC2, thallium flux FluoZin2 fluorescence; bidirectional: low = inhibitor, high = activator; raw Tl+ flux slope (below DMSO = inhibition, above = activation) at 10 µM; 48% of 3,700 active;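 active = thallium flux slope beyond 3 SD from same-plate DMSO control mean in most replicates, usually higher, sometimes lower; inconclusive = repeat tests gave conflicting results; inactive = no significant difference from controls in most replicates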;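 note: slope of initial-normalized fluorescence between seconds 10 and 20 after thallium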
# HEK293 Tl flux2 – native HEK Tl+ uptake effects, second counter-screen – HEK cells, counterscreen 2, counter-screen for KCC2 modulator project, confirmation; shares compounds with KCC2 mod; HEK293 parental, thallium flux FluoZin-2 fluorescence slope; thallium flux slope at 10 µM; 33% of 3,700 active;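 active = thallium flux slope above the same plate's solvent-control mean plus 3 SD in both duplicate wells; inconclusive = duplicate wells that disagreed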;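 note: run without ouabain in cells lacking the KCC2 cotransporter; slope of fluorescence scaled to its starting value between 10 and 20 s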
# An asterisk follows results filed as active; ? = inconclusive; . = no result given. Shown are actives, neighbours in structure and some others; about 3.4% of the full set was active somewhere.
SMILES,PKD1 inh,KCC2 mod,p97 inhibitor,Redox H2O2 prof,MDM2 E3 inh,ROMK primary,KCC2 sec1,KCC2 bumet counter,KCC2 sec2,HEK293 Tl flux,KCC2 ouabain,HEK293 Tl flux2
CCOc1ccccc1-n1nnnc1SCc1nc2ccccc2s1,0.5,.,-1.8,-0.6,-9.0,.,0.0153,?,0.0244*,0.00579*,0.0134*,0.0091
Cc1sc(-n2c(C)cc(/C=C3\SC(=S)NC3=O)c2C)c(C#N)c1C,-20.2,9.02*,2.2,-8.4,-21.4,2.03,0.00626,0.0164*,0.0312,0.0158*,?,?
O=C(O)c1ccc(N/N=C/c2ccc(OC(=O)c3ccccc3Cl)cc2)cc1,0.5,-1.02,10.7,-0.1,-49.8,0.468,.,.,.,.,.,.
O=C(O)CCS(=O)(=O)c1cccc2cccnc12,-3.2,.,-1.0,0.4,-16.6,-0.34,.,.,.,.,.,.
O=C(C[n+]1cccc(CNC(=O)c2ccc(OC(F)F)cc2)c1)Nc1ccc(F)cc1,-6.0,-0.0299,2.8,-0.1,-6.2,-1.44,.,.,.,.,.,.
O=C(COC(=O)CCC1CCCC1)Nc1ccccc1OC(F)F,3.2,0.037,-1.5,0.2,-3.4,-0.0994,.,.,.,.,.,.
Cc1cccc(Nc2nc(NCc3ccco3)c3ccccc3n2)c1,19.1,0.466,12.2,1.2,-6.1,.,.,.,.,.,.,.
CCOc1nc(-c2ccc(C)cc2)ccc1-c1noc(-c2cccnc2)n1,5.3,2.91*,-4.1,0.0,-3.1,-0.525,0.00831,0.00464,0.0287,0.00755,0.0197,0.0104
Cc1cc(C)nc(N/N=C/C2=C(N3CCOCC3)C(=C\c3ccc(Cl)cc3)/CC2)n1,-1.6,-1.07,-0.7,0.3,18.8,-0.735,.,.,.,.,.,.
COc1ccccc1N=c1scc(-c2ccc3c(c2)NC(=O)CO3)n1CC1CCCO1 (centres undefined),-3.5,0.0145,-0.3,3.9,-18.3,-0.783,.,.,.,.,.,.
Cc1cc(C)cc(C(=O)NC(=S)Nc2ccc(-c3cc4ccccc4oc3=O)cc2)c1,-4.6,0.745,-4.1,1.1,-20.2,.,.,.,.,.,.,.
O=C1c2sc3nc4n(c(=O)c3c2CCC1Br)CCCCC4 (centres undefined),-3.5,.,0.4,-7.4,-13.5,.,.,.,.,.,.,.
O=CNCCCc1nc2ccccc2n1Cc1cccc2ccccc12,-0.1,.,-5.5,-0.1,-2.6,0.637,.,.,.,.,.,.
S=c1nccc(-c2ccc(Cl)cc2)[nH]1,.,19.3*,7.2,.,-12.9,.,0.0101*,0.0193*,0.0414*,0.0241*,0.0318*,0.0274*
COc1cc(OC)cc(C(C(=O)NCc2ccccc2)N(Cc2ccco2)C(=O)c2ccno2)c1 (centres undefined),-1.0,-2.85*,-0.5,1.5,-11.8,.,0.00665,0.00388,0.032,0.00692,0.0188,0.0111
CC1CCCC2(C1)NC(=S)N(c1ccccc1)N2 (centres undefined),1.9,0.304,7.5,1.9,-14.7,.,.,.,.,.,.,.
CC(OC(=O)c1cc2sccc2n1C)C(=O)NCCc1ccccc1 (centres undefined),2.9,-5.61*,-7.5,-8.1,7.8,.,0.0087,?,?,0.00691,0.0139*,0.0106
COc1cc(C=O)c(Br)cc1OC1CCCC1,-1.7,.,-1.1,-0.3,-1.6,1.52,.,.,.,.,.,.
Cc1ccc(OCC(=O)Nc2ccccc2[N+](=O)[O-])c(Br)c1,-7.2,0.612,0.5,-0.4,-11.3,-1.37,.,.,.,.,.,.
CN(C)c1ccc(-c2nnn(Cc3ccccc3Br)n2)cc1,-2.5,-4.27*,-2.6,2.5,-3.0,.,0.00929,0.0112*,0.0316,?,0.0205,0.0103
O=C1COc2ccc(-c3csc(=Nc4ccc(OC(F)F)cc4)n3CC3CCCO3)cc2N1 (centres undefined),-0.6,-4.76*,-2.6,3.1,-4.9,.,0.00712,0.0051,0.0278,0.00751,0.0169,0.0101
O=C(NC1CCCCC1)c1ccc(CN2CCOCC2)cc1,8.8,-2.84*,-4.6,0.1,-4.9,-0.476,0.00983,0.00661,0.0344,0.00779,0.0215,0.0108
CCOC(=O)N1CCN(C(=O)CS(=O)Cc2nc(-c3cccc(C)c3)oc2C)CC1 (centres undefined),0.8,.,-1.9,-0.8,-4.8,.,.,.,.,.,.,.
Cc1ccc(CNC(=O)C2CC(c3cccc([N+](=O)[O-])c3)=NO2)o1 (centres undefined),4.6,0.417,4.7,-7.7,-12.6,.,.,.,.,.,.,.
COc1ccc(NCc2nn(CC(=O)c3ccc(Br)cc3)c3[n+]2CCCCC3)cc1,-3.6,-0.175,7.8,-0.6,-7.0,-0.147,.,.,.,.,.,.
CCOc1ccc(S(=O)(=O)NCc2ccco2)c2ccccc12,-26.8,.,4.2,0.0,-7.2,.,.,.,.,.,.,.
Cc1cccc(CSc2ccc(-c3ccco3)nn2)c1,-5.8,-1.68,5.0,0.3,-15.3,-0.961,.,.,.,.,.,.
Cc1noc(/C=C/c2ccco2)c1S(=O)(=O)N1CCC(C(=O)N2CCc3ccccc3C2)CC1,-3.5,-0.535,6.4,-0.6,0.0,.,0.00543,0.00457,0.0264*,0.00719,?,0.0102

# High-throughput results: PubChem, several laboratories
